According to paper PMC5801548 (Bioconjugate chemistry, 2017):

Experiments:
P. aeruginosa ATCC 27853 = test: Disk diffusion assay; assay type: cell-based; conditions: Pa ATCC 27853, 20 μg on blank disc (Ø = 0.6 cm), 24 h
Outline: (§1)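 The test compound (20 µg) was loaded onto a blank 0.6 cm disc and placed on an agar plate inoculated with the bacterium. The plate was incubated for 24 h, and the diameter of the bacteria-free zone around the disc was measured in cm. Saline was included as a control.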

A. baumannii ATCC 19606 [1] = test: Disk diffusion assay; assay type: cell-based; conditions: Ab ATCC 19606, 20 μg on blank disc (Ø = 0.6 cm), 24 h
Outline: as §1

Ab ATCC 19606 = conditions: broth microdilution, mass basis; data with * ref [21]; cited from earlier work
A. baumannii ATCC 19606 [2] = test: Time-kill study; assay type: cell-based; conditions: 4 × MIC (mass based; higher value where MIC is a range)

| Substance | Diameter of Zone of Inhibition (ZOI) (P. aeruginosa ATCC 27853) | Diameter of Zone of Inhibition (ZOI) (A. baumannii ATCC 19606 [1]) | Minimum inhibitory concentration against Ab ATCC 19606 (MIC) (Ab ATCC 19606) | Time to inhibit the growth of bacteria to levels approaching the detection limit (A. baumannii ATCC 19606 [2]) |
| --- | --- | --- | --- | --- |
| colistin | 1.8 cm | 1.8 cm | 1* mg/L |  |
| colistin methanesulfonate [CMS] | 1.7 cm | 1.8 cm | 16* mg/L | around 6 h |
